# ChEMBL document CHEMBL1777792, “Synthesis and evaluation of indole-based new scaffolds for antimicrobial activities--identification of promising candidates” (Bioorg Med Chem Lett, 2011)
# How the values were obtained:
# [1] = test system: Candida albicans; assay: Antifungal activity against Candida albicans in yeast extract-peptone-glucose medium at 250 ug/ml after 48 hrs by disc diffusion assay in presence of 150 ug/ml of congo red; format: functional
# Outline: (§1)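 C. albicans cells at a set number were spread on YEPD agar, either plain or containing the cell-wall disruptant named in the line (SDS, Congo red or calcofluor white). Compound solution, or the reference solvent as control, was spotted onto 0.5 cm discs placed on the lawn. Plates were incubated at 30 °C and the inhibition zone diameter was measured.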
# [2] = test system: Candida albicans; assay: Antifungal activity against Candida albicans in yeast extract-peptone-glucose medium at 250 ug/ml after 48 hrs by disc diffusion assay in presence of 100 ug/ml of calcofluor white; format: functional; outline: as §1
# [3] = test system: Candida albicans; assay: Antifungal activity against Candida albicans in yeast extract-peptone-glucose medium at 250 ug/ml after 48 hrs by disc diffusion assay in presence of rhodamine 6G
# [4] = test system: Candida albicans; assay: Antifungal activity against Candida albicans in yeast extract-peptone-glucose medium at 250 ug/ml after 48 hrs by disc diffusion assay in presence of 0.01% of sodium dodecylsulphate; format: functional; details: read-out: DIZ; outline: as §1
# [5] = test system: Candida albicans; assay: Antifungal activity against Candida albicans in yeast extract-peptone-glucose medium at 250 ug/ml after 48 hrs by disc diffusion assay; format: functional; details: read-out: DIZ; outline: as §1
# [6] = test system: Escherichia coli; assay: Antibacterial activity against Escherichia coli harboring ampicillin-resistance gene encoding plasmid at 250 ug/ml after 24 hrs by disc diffusion assay; format: functional; details: read-out: DIZ
# Outline: (§2)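 Disc diffusion used an E. coli strain carrying a plasmid that encodes an ampicillin-resistance gene. Inhibition zone diameters were recorded and compared against the corresponding solvent controls.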
# [7] = test system: Candida albicans; assay: Antifungal activity against Candida albicans in yeast extract-peptone-glucose medium at 300 ug/ml after 48 hrs by disc diffusion assay; format: functional; details: read-out: DIZ; outline: as §1
# [8] = test system: Candida albicans; assay: Antifungal activity against Candida albicans in yeast extract-peptone-glucose medium at 428 ug/ml after 48 hrs by disc diffusion assay in presence of 150 ug/ml of congo red; format: functional
# Outline: (§3)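 Disc diffusion on YEPD agar containing a cell-wall-disrupting agent (SDS, Congo red or calcofluor white) and spread with a set number of C. albicans cells. Compound and reference solvent spotted on 0.5 cm discs. Incubated at 30 °C, then inhibition zone diameter measured against solvent.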
# [9] = test system: Candida albicans; assay: Antifungal activity against Candida albicans in yeast extract-peptone-glucose medium at 428 ug/ml after 48 hrs by disc diffusion assay in presence of 0.01% of sodium dodecylsulphate; format: functional; details: read-out: DIZ; outline: as §3
# [10] = test system: Escherichia coli; assay: Antibacterial activity against Escherichia coli harboring ampicillin-resistance gene encoding plasmid at 428 ug/ml after 24 hrs by disc diffusion assay; format: functional; details: read-out: DIZ; outline: as §2
# [11] = test system: Candida albicans; assay: Antifungal activity against Candida albicans in yeast extract-peptone-glucose medium at 428 ug/ml after 48 hrs by disc diffusion assay; format: functional; details: read-out: DIZ
# Outline: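 Solid-phase assay on YEPD agar spread with a set number of C. albicans cells. Compound solution and reference solvent spotted onto 0.5 cm discs. Plates incubated at 30 °C, and inhibition zone diameter measured against solvent control.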
# [12] = test system: Candida albicans; assay: Antifungal activity against Candida albicans in synthetic dextrose minimal medium after 48 hrs by ELISA based serial dilution method
# [13] = test system: Candida albicans; assay: Antifungal activity against Candida albicans in yeast extract-peptone-glucose medium at 428 ug/ml after 48 hrs by disc diffusion assay in presence of rhodamine 6G
# [14] = test system: Candida albicans; assay: Antifungal activity against Candida albicans in yeast extract-peptone-glucose medium at 428 ug/ml after 48 hrs by disc diffusion assay in presence of 100 ug/ml of calcofluor white; format: functional; outline: as §3
# [15] = test system: Candida albicans; assay: Antifungal activity against Candida albicans in yeast extract-peptone-glucose medium at 375 ug/ml after 48 hrs by disc diffusion assay in presence of 0.01% of sodium dodecylsulphate; format: functional; details: read-out: DIZ; outline: as §1
# [16] = test system: Candida albicans; assay: Antifungal activity against Candida albicans in yeast extract-peptone-glucose medium at 375 ug/ml after 48 hrs by disc diffusion assay in presence of 100 ug/ml of calcofluor white; format: functional; outline: as §1
# [17] = test system: Candida albicans; assay: Antifungal activity against Candida albicans in yeast extract-peptone-glucose medium at 375 ug/ml after 48 hrs by disc diffusion assay in presence of 150 ug/ml of congo red; format: functional; outline: as §1
# [18] = test system: Candida albicans; assay: Antifungal activity against Candida albicans in yeast extract-peptone-glucose medium at 375 ug/ml after 48 hrs by disc diffusion assay in presence of rhodamine 6G
# [19] = test system: Escherichia coli; assay: Antibacterial activity against Escherichia coli harboring ampicillin-resistance gene encoding plasmid at 375 ug/ml after 24 hrs by disc diffusion assay; format: functional; details: read-out: DIZ; outline: as §2
# [20] = test system: Candida albicans; assay: Antifungal activity against Candida albicans in yeast extract-peptone-glucose medium at 375 ug/ml after 48 hrs by disc diffusion assay; format: functional; details: read-out: DIZ; outline: as §1
# [21] = test system: Escherichia coli; assay: Antibacterial activity against Escherichia coli harboring ampicillin-resistance gene encoding plasmid at 500 ug/ml after 24 hrs by disc diffusion assay; format: functional; details: read-out: DIZ; outline: as §2
# [22] = test system: Candida albicans; assay: Antifungal activity against Candida albicans in yeast extract-peptone-glucose medium at 450 ug/ml after 48 hrs by disc diffusion assay in presence of 0.01% of sodium dodecylsulphate; format: functional; details: read-out: DIZ; outline: as §1
# [23] = test system: Candida albicans; assay: Antifungal activity against Candida albicans in yeast extract-peptone-glucose medium at 450 ug/ml after 48 hrs by disc diffusion assay; format: functional; details: read-out: DIZ; outline: as §1
# [24] = test system: Candida albicans; assay: Antifungal activity against Candida albicans in yeast extract-peptone-glucose medium at 450 ug/ml after 48 hrs by disc diffusion assay in presence of 150 ug/ml of congo red; format: functional; outline: as §1
# [25] = test system: Escherichia coli; assay: Antibacterial activity against Escherichia coli harboring ampicillin-resistance gene encoding plasmid at 450 ug/ml after 24 hrs by disc diffusion assay; format: functional; details: read-out: DIZ; outline: as §2
# [26] = test system: Candida albicans; assay: Antifungal activity against Candida albicans in yeast extract-peptone-glucose medium at 450 ug/ml after 48 hrs by disc diffusion assay in presence of […]; format: functional
# Outline: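 This is a C. albicans disc diffusion on YEPD agar containing rhodamine 6G, a substrate of the Cdr1p/Cdr2p ATP-dependent efflux pumps, to test for enhanced R6G toxicity. A set number of cells was spread, and 0.5 cm discs were spotted with compound solution or reference solvent. Plates were incubated at 30 °C and the zone diameter was measured.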
# [27] = test system: Candida albicans; assay: Antifungal activity against Candida albicans in yeast extract-peptone-glucose medium at 450 ug/ml after 48 hrs by disc diffusion assay in presence of 100 ug/ml of calcofluor white; format: functional; outline: as §1
SMILES,IC50 [12],zone of inhibition at 375 µg/mL [15],diameter of the inhibition zone (DIZ) [16],diameter of the inhibition zone (DIZ) [17],diameter of the inhibition zone (DIZ) [18],zone of inhibition at 375 µg/mL [20],zone of inhibition at 500 µg/mL [21],other results
O=C(C(=O)N1CCOCC1)c1cn(Cc2ccc(Cn3cc(C(=O)C(=O)N4CCOCC4)c4ccccc43)cc2)c2ccccc12,–,–,–,–,–,–,–,diameter of the inhibition zone (DIZ) [1]: 6 mm; diameter of the inhibition zone (DIZ) [2]: 6 mm; diameter of the inhibition zone (DIZ) [3]: 6 mm; zone of inhibition at 250 µg/mL [4]: 6.5 mm; zone of inhibition at 250 µg/mL [5]: 6.5 mm; zone of inhibition at 250 µg/mL [6]: 10.5 mm
Clc1ccc(COC(Cn2ccnc2)c2ccc(Cl)cc2Cl)c(Cl)c1 (stereo unspecified) [MICONAZOLE],–,–,–,–,–,–,–,zone of inhibition at 300 µg/mL [7]: 12 mm
O=C(C(=O)N1CCCC1)c1cn(CCCn2cc(C(=O)C(=O)N3CCCC3)c3ccccc32)c2ccccc12,465 µM,–,–,–,–,–,–,diameter of the inhibition zone (DIZ) [8]: 5.5 mm; zone of inhibition at 428 µg/mL [9]: 6.5 mm; zone of inhibition at 428 µg/mL [10]: 8 mm; zone of inhibition at 428 µg/mL [11]: 7.5 mm; diameter of the inhibition zone (DIZ) [13]: 6.5 mm; diameter of the inhibition zone (DIZ) [14]: 6.5 mm
O=C(C(=O)N1CCOCC1)c1cn(CCCCCn2cc(C(=O)C(=O)N3CCOCC3)c3ccccc32)c2ccccc12,340 µM,7 mm,7.5 mm,7 mm,8 mm,7.5 mm,–,zone of inhibition at 375 µg/mL [19]: 8.5 mm
O=C(C(=O)N1CCCC1)c1cn(CCCCCn2cc(C(=O)C(=O)N3CCCC3)c3ccccc32)c2ccccc12,–,6 mm,5.5 mm,8 mm,6.5 mm,5.5 mm,8 mm,–
O=C(C(=O)N1CCCCC1)c1cn(CCCCCn2cc(C(=O)C(=O)N3CCCCC3)c3ccccc32)c2ccccc12,–,–,–,–,–,–,–,zone of inhibition at 450 µg/mL [22]: 6.5 mm; zone of inhibition at 450 µg/mL [23]: 6 mm; diameter of the inhibition zone (DIZ) [24]: 7 mm; zone of inhibition at 450 µg/mL [25]: 8.5 mm; diameter of the inhibition zone (DIZ) [26]: 6.5 mm; diameter of the inhibition zone (DIZ) [27]: 6.5 mm
O=C(C(=O)N1CCOCC1)c1cn(CCCn2cc(C(=O)C(=O)N3CCOCC3)c3ccccc32)c2ccccc12,–,8.5 mm,6.5 mm,8 mm,7.5 mm,7 mm,6 mm,–
O=C(C(=O)N1CCCC1)c1cn(CCCCn2cc(C(=O)C(=O)N3CCCC3)c3ccccc32)c2ccccc12,78 µM,8 mm,7.5 mm,8 mm,7.5 mm,7.5 mm,10.5 mm,–
